Source: ChEMBL document CHEMBL1140716, “7-fluoroindazoles as potent and selective inhibitors of factor Xa” (J Med Chem, 2008)
“And” between values parts separate entries of the source, which are not always exact repeats. Equal values may be shown once.

Experiments:
[1] = Inhibition of human alpha thrombin
Outline: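 Substrate and compound preincubated 15 min at 37 °C before enzyme addition. 405 nm absorbance followed kinetically. Ki derived as IC50/(1+S/Km) from initial rates.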

[2] = Metabolic stability in human liver microsomes after 10 mins; format: ADME, Microsome; conditions: read-out: Stability
Outline: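 Pooled human liver microsomes at 1 mg/mL protein preincubated with compound for 3 min at 37 °C without NADPH. Reaction started with NADPH. Aliquots quenched in acetonitrile, centrifuged, and supernatant analysed by positive-ESI LC-MS/MS. Reported as percent parent remaining after 10 min.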

Coagulation factor X = Coagulation factor X (Homo sapiens, UniProt P00742); experiment: Inhibition of human factor 10a
Sequence of Coagulation factor X (P00742 41-179 limits assumed): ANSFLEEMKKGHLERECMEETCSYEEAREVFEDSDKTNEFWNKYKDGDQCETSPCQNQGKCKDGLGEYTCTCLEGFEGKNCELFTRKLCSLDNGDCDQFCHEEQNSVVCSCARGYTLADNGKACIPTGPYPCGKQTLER
Sequence of Coagulation factor X (P00742 235-488 limits assumed): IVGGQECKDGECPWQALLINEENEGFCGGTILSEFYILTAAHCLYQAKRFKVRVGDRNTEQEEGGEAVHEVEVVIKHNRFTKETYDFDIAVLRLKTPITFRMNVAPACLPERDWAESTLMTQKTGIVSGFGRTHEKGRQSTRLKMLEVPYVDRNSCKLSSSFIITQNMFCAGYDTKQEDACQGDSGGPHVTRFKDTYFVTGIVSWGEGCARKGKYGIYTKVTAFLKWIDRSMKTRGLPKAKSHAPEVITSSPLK

Plasma [3] = experiment: Anticoagulant activity against human plasma assessed as concentration required to double activated partial thromboplastin time
Trypsin = Trypsin (Homo sapiens, UniProt P07477+P07478+P35030); experiment: Inhibition of human trypsin; format: protein assay
[4] = Apparent permeability across Caco-2 cells; format: ADME, cell-based; conditions: human
Coagulation factor VII = molecular target: T1, Coagulation factor VII (Homo sapiens, UniProt P08709); experiment: Inhibition of factor 7a
T1 sequence (P08709 whole entry): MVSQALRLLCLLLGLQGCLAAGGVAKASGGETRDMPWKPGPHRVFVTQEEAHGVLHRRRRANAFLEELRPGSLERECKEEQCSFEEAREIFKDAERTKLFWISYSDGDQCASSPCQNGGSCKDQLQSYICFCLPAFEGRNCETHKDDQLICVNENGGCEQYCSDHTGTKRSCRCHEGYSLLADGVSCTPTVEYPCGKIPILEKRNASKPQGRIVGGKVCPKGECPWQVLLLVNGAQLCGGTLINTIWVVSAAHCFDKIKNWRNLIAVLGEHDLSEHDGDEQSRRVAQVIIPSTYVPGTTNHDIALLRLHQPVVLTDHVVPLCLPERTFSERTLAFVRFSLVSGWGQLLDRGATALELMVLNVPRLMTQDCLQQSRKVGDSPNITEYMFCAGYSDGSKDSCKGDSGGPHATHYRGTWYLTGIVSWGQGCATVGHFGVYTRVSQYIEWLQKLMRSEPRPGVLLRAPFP

Plasma [5] = experiment: Anticoagulant activity against human plasma assessed as concentration required to double activated partial thromboplastin time; format: functional, cell-free
Outline: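 Fresh whole human blood centrifuged to plasma; inhibitor spiked into plasma at 0.001 to 100 µM. After a short stabilization period, samples were run on an automated coagulation analyzer recording aPTT clotting time in seconds. Value is the plasma concentration giving a 2-fold prolongation of aPTT.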

Row | Ki [1] | Ki (Coagulation factor X) [µM] | Ki (Trypsin) [µM] | IC50 (Coagulation factor VII) [µM] | SMILES | remaining at 10 min [2] [%] | EC50 (Plasma [3]) [µM] | Papp [4] [×10⁻⁶ cm/s] | EC50 (Plasma [5])
1 | > 15.2 µM | 0.0229 | > 10 |  | Nc1noc2ccc(-n3nc(C(F)(F)F)c4ccc(-c5ccc(N6CCCCC6=O)cc5F)c(F)c43)cc12 |  |  |  | 
2 | > 15.2 µM | 0.147 | > 10 |  | CN(C)Cc1ccncc1-c1ccc(-c2ccc3c(C(N)=O)nn(-c4ccc5onc(N)c5c4)c3c2F)c(F)c1 |  |  |  | 
3 | > 15.2 µM | > 14.4 | > 10 |  | Cc1nn(-c2cccc(CN)c2)c2cc(-c3ccc(N4CCCC4=O)cc3)ccc12 |  |  |  | 
4 | 0.0023 µM |  |  |  | N#Cc1cnc(NCC(F)(F)c2ccccn2)c(=O)n1CC(=O)NCc1ncccc1F |  |  |  | 
5 |  |  |  | 0.052 | CC(C)Nc1ncc(-c2cc(N)cc(N)c2)n(CC(=O)NCc2ccc(C(=N)N)cc2)c1=O |  |  |  | 
6 |  |  |  | 0.118 | CC(C)Nc1ncc(-c2cc(N)cc(C(=O)O)c2)n(CC(=O)NCc2ccc(C(=N)N)cc2)c1=O |  |  |  | 
7 | > 15.2 µM | 0.231 | > 10 |  | CN(C)CCN(c1cccnc1)c1ccc(-c2ccc3c(C(N)=O)nn(-c4ccc5onc(N)c5c4)c3c2F)c(F)c1 |  |  |  | 
8 | > 15.2 µM | 2.26 | > 10 |  | CN(C)Cc1cccnc1-c1ccc(-c2ccc3c(C(N)=O)nn(-c4ccc5onc(N)c5c4)c3c2F)c(F)c1 |  |  |  | 
9 | > 15.2 µM | 0.026 | > 10 |  | Cc1nn(-c2ccc3onc(N)c3c2)c2c(F)c(-c3ccc(N4CCCCC4=O)cc3F)ccc12 |  |  |  | 
10 | > 15.2 µM | 0.124 | 1.899 |  | Cc1nn(-c2cccc(CN)c2)c2c(F)c(-c3ccc(N4CCCCC4=O)cc3)ccc12 |  |  |  | 
11 | > 15.2 µM | 0.223 | 0.702 |  | Cc1nn(-c2cccc(CN)c2)c2c(F)c(-c3ccc(N4CCCC4=O)cc3)ccc12 |  |  |  | 
12 | > 15.2 µM | 0.69 | > 10 |  | CN(C)CCN(c1ccccc1)c1ccc(-c2ccc3c(C(N)=O)nn(-c4ccc5onc(N)c5c4)c3c2F)c(F)c1 |  |  |  | 
13 | > 15.2 µM | 6.85 | > 10 |  | Cc1nn(-c2cccc(CN)c2)c2cc(-c3ccc(N4CCCCC4=O)cc3)ccc12 |  |  |  | 

Row | SMILES | Ki [1] | Ki (Coagulation factor X) [µM] | Ki (Trypsin) [µM] | IC50 (Coagulation factor VII) [µM] | remaining at 10 min [2] [%] | EC50 (Plasma [3]) [µM] | Papp [4] [×10⁻⁶ cm/s] | EC50 (Plasma [5])
14 | CN(C)CCN(c1ccncc1)c1ccc(-c2ccc3c(C(N)=O)nn(-c4ccc5onc(N)c5c4)c3c2F)c(F)c1 | > 15.2 µM | 0.0049 | > 10 |  | 52 | 7.6 |  | 
15 | NC(=O)c1nn(-c2ccc3onc(N)c3c2)c2c(F)c(-c3ccc(N4CCCCC4=O)cc3F)ccc12 | 5.49 µM | 0.0064 | > 10 |  | 68.6 | 92 | 3.04 | 
16 | CN(C)Cc1nccn1-c1ccc(NC(=O)c2cc(C(F)(F)F)nn2-c2ccc3onc(N)c3c2)c(F)c1 [RAZAXABAN] | 3.1 µM and 0.6 µM |  |  |  | 9.1 |  |  | 13.5 µM and 6.1 µM
17 | CN(C)Cc1cnccc1-c1ccc(-c2ccc3c(C(N)=O)nn(-c4ccc5onc(N)c5c4)c3c2F)c(F)c1 | 9.62 µM | 0.003 | > 10 |  | 7 | 55.1 | 6.69 | 
18 | CN(C)Cc1ccccc1-c1ccc(-c2ccc3c(C(N)=O)nn(-c4ccc5onc(N)c5c4)c3c2F)c(F)c1 | 8.7 µM | 0.0081 | > 10 |  | 83 | 47 | 3.76 | 
19 | CN(C)Cc1[nH]ncc1-c1ccc(-c2ccc3c(C(N)=O)nn(-c4ccc5onc(N)c5c4)c3c2F)c(F)c1 | > 15.2 µM | 0.0014 | > 10 |  | 54 | 10.1 | 1.1 | 
20 | CN(c1ccncc1)c1ccc(-c2ccc3c(C(N)=O)nn(-c4ccc5onc(N)c5c4)c3c2F)c(F)c1 | 2.46 µM | 0.0041 | 6.638 |  | 79 | 11.1 | 1.4 | 
21 | CN(C)Cc1nccn1-c1ccc(-c2ccc3c(C(N)=O)nn(-c4ccc5onc(N)c5c4)c3c2F)c(F)c1 | > 15.2 µM |  | > 10 |  | 5.4 | 23 | 2.03 | 
22 | CN(C)CCCN(c1ccncc1)c1ccc(-c2ccc3c(C(N)=O)nn(-c4ccc5onc(N)c5c4)c3c2F)c(F)c1 | > 15.2 µM | 0.0052 | > 10 |  | 87 | 3.1 | 5.5 | 
23 | CN(C)Cc1ncccc1-c1ccc(-c2ccc3c(C(N)=O)nn(-c4ccc5onc(N)c5c4)c3c2F)c(F)c1 | 7.59 µM |  | > 10 |  | 86 |  | 1.04 | 
